{"source": "the RNAGym collection of RNA variant scans (doi:10.1126/science.aae0568)", "parents": {"B1": {"name": "tRNA (parent)", "chain": "GUUCCGUUGGCGUAAUGGUAACGCGUCUCCCUCCUAAGGAGAAGACUGCGGGUUCGAGUCCCGUACGGAACG"}}, "note": "Fewer inactive variants are shown than the library holds."}
{"variants_of": "B1", "assay": "yeast fitness relative to wild type (ratio to wild type); higher = fitter; tRNA-Arg(CCU), competitive growth, 37 C, YPD", "procedure,_shortened": "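Variants of the tRNA-Arg(CCU) gene, chemically synthesised with a 3% per-site mutation rate at 69 sites, were placed at the native genomic locus in Saccharomyces cerevisiae. The pooled strains were competed in YPD at 37°C for 24 hours in six parallel replicates. Gene amplicons from the start population and from each end population were read by 100-nucleotide paired-end sequencing. Darwinian fitness relative to wild type came from changes in genotype frequencies; genotypes needed ≥ 100 starting reads, and estimates < 0.5 were set to 0.5.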"}
{"variant": "GUUCGGUUGGGAUAAUGGUAACGCGUCUCCCUCCUAAGGAGAAGAUUGCGGGUUCGAGUCCCGUACGGAACG", "yeast fitness": "≤ 0.5"}
{"variant": "GUUCGGUUGGCGUAAUGGUAACGCGUCUCCCUCCUACGGAGAAGACUGCGGGUUCGUGUCCCGUACGGAACG", "yeast fitness": "≤ 0.5"}
{"variant": "GUUCGGUUGGCGUAAUGGUAACGCGUCUCCCUCCUAAGGAGGAGACUGCGGGUUCGAGUCCCGCACGGAACG", "yeast fitness": 0.72}
{"variant": "GUUCGGUUGGCGUAAUGGUAACGCGUCUCCCUCCUAAGGAGGAGACUGCGGGUUCGAGUCCCGGACGGAACG", "yeast fitness": 0.637}
{"variant": "GUUCGGUUGGAGUAAUGGUCAGGCGUCUCUGUCCUAAGGAGAAGACUGCGGGUUCGAGUCACGUACAGAACG", "yeast fitness": "≤ 0.5"}
{"variant": "GUUCGGUUGGGGUAAUGGUCACGCGUCUCCCUUUUAAGGAGAAGACUGCGGGUUCGAGUCCCGUACGGAACG", "yeast fitness": "≤ 0.5"}
{"variant": "GUUCGGUUGGCGUAAUGGUAACGCGUCUCCCUCCUAAGGAGAAGACUGCGGGUUCGAGUCCCGUACGGCUCG", "yeast fitness": 0.765}
{"variant": "GUUCGGUUGGCGUAAUGGUAACGCGUCUCCCUCCUACGGAGAGGUCUGCGCGUUCGAGUCCGGUACGGAACG", "yeast fitness": "≤ 0.5"}
{"variant": "GUUCGGUUGGCGUAAUGGUAUCACGUCUACCUCCUAUGGAGAAGACUGCGGGUUCGAGUCUCGUACGGAACG", "yeast fitness": "≤ 0.5"}
{"variant": "GUUCGGUUGGAGUAAUGGCCACGCGUCUCCCUACUAAGGAGAAGACUGCGGGUUCGAGUCGCGUAUGGUACG", "yeast fitness": "≤ 0.5"}
{"variant": "GUUCGGUUGGCGUAAUGGUAACGCGUCUCCCUCCUAAGGAGCAGACUGCGGGUUCGAGUCCCGUACGGAACG", "yeast fitness": 0.814}
{"variant": "GUUCGGUUGGCGUAAUGGUAACGCGUCUCCCUCCUAAGGAGUAGACUGCGGGUUCGAGUCCCGUACGGAACG", "yeast fitness": 0.683}
{"variant": "GUUCGGUUGGGGUAAUGGUAACGCGUGUCCCUCCUAAGGAGAAGACUACGGGUUCGAGUCCCGUACGGAACG", "yeast fitness": 0.524}
{"variant": "GUUCGGUUGGAGUAAUGGUGACGCGUCCCCCUUCUAAGGAGAAGACUGCGGGUUCGAGUCCCGUACGGACCG", "yeast fitness": "≤ 0.5"}
{"variant": "GUUCGGUUGGCGUAAUGGUAACGCGUCUCCCUCCUGAGGAGAACACUGCGGGUUCGAGUCCCGUACGGAACG", "yeast fitness": 0.672}
{"variant": "GUUCGGUUGGGGUAAUGGUCACGCGUCUCCCUUUUAAGGAGAAGACUGCGGGUUCGAGUCGCGUACGGAACG", "yeast fitness": 0.529}
{"variant": "GUUCGGUUGGCGUAAUGGUAACGCGUCUCCCUCCUAGGGAGAAGAGUGCGGGUUCGAGUCCCGUACGGAACG", "yeast fitness": 0.598}
{"variant": "GUUCGGUUGGGGUUUUGGUAACGCGUCUCCCUCCUAAGGAGAAGACUGCGGGUUCGAGUCCCGUGCGGAACG", "yeast fitness": "≤ 0.5"}
{"variant": "GUUCGGUUGGCGUAAUGGUAACGCGUCUCCCUCCUAAGGAGAAGACUGCGGGUUCGAGUCCCGUUCCGAACG", "yeast fitness": 0.569}
{"variant": "GUUCGGUUGGCGUAAUGGUAACGCGUCUCCCUCCUACGGAGUAGACUGCGGGUUCGAGUCCCGUACGGAACG", "yeast fitness": 0.533}
{"variant": "GUUCGGUUGGCGUAAUGGUAACGCGUCUCCCUCCUAAGGAGAAGUCUGCGGGUUCGUGUCCCGUACGGAACG", "yeast fitness": 0.565}
{"variant": "GUUCGGUUGGCGUAAUGGUAACGCGUCUCCCUCCUAAGGAGACGACUACGGGUUCGAGGCCCGUACGGAACG", "yeast fitness": "≤ 0.5"}
{"variant": "GUUCGGUUGGCGUAAUGGUAACGCGUCUCCCUCCUAUGGAGAAGAUUGCGGGUUCGAGUCCCGUACGGAACG", "yeast fitness": 0.536}
{"variant": "GUUCGGUUGGGGUAAUGGUAACGCGUCUCCCUCCUAAGGGGAAGACUGCGGGUUCGAGUCCCGUACGGAACG", "yeast fitness": 0.556}
{"variant": "GUUCGGUUGGCGUAAUGGUAACGCGUCUCCCUCCUAAGGAGUAGACUGCGGGUUCGUGACCCGUACGGCACG", "yeast fitness": "≤ 0.5"}
{"variant": "GUUCGGUUGGCGUAAUGGUAACGCGUCUCCCUCCUAAGGAGAAGACUGCGGGUUCGAGUCCCGUGCGGUACG", "yeast fitness": 0.71}
{"variant": "GUUCGGUUGGCGUAAUGGUAACGCGUCUCCCUCCUCAGGAGGAGACUGCGGGUUCGAGUCCCGUACGGAACG", "yeast fitness": "≤ 0.5"}
{"variant": "GUUCGGUUGGGGUAAUGGUAACGCGUCUCCCUCCUAAGGAGCAGACUGUGGGUUCGAGUCCCGUACGGAACG", "yeast fitness": "≤ 0.5"}
{"variant": "GUUCGGUUGGAGUGAUGGUAACGCCUCUGCCUCCUAAGGAGAAGACUGCGGGUUCGAGUCCCGUAUGGAACG", "yeast fitness": "≤ 0.5"}
{"variant": "GUUCGGUUGGCGUAAUGGUAACGCGUCUCCCUCCUAAGGAGCAGACUGCGGGUUCGAGUCCCGUACGGACCG", "yeast fitness": 0.689}
{"variant": "GUUCGGUUGGCGUAAUGGUAACGCGUCUCCCUCCUAAGGAGAAGUCUGCGGGUUCGAGUCCCGUACGCAACG", "yeast fitness": "≤ 0.5"}
{"variant": "GUUCGGUUGGCGUAAUGGUAACGCGUCUCCCUCCUAAGGAGAGGACUGCGGGUUCGAGUCCCGUACUGAACG", "yeast fitness": 0.543}
{"variant": "GUUCGGUUGGCGUAAUGGUAACGCGUCUCCCUCCUAAGGAGAAGUCUGCGGGUUCGAGUCCCGUACGGAACG", "yeast fitness": 1.01}
{"variant": "GUUCGGUUGGCGUAAUGGUAACGCGUCUCCCUCCUAAGGAGAAGGCUGCGGGUUCGAGUCCCGUACGGAACG", "yeast fitness": 0.984}
{"variant": "GUUCGGUUGGAGUAAUGGCCACGCGUCUCCCUACUAAGGAGAAGACUGCGGGUUCGAGUCGCGUACGGAACG", "yeast fitness": 0.676}
{"variant": "GUUCGGUUGGCGUAAUGGUAACGCGUCUCCCUCCUAAGGAGACGACUGCGGCUUCGAGUCCCGUACGGAACG", "yeast fitness": "≤ 0.5"}
{"variant": "GUUCGGUUGGCGUAAUGGUAACGCGUCUCCCUCCUAAGGAGAAGCCUGCGGGUUCGAGUUCCGUACGGUACG", "yeast fitness": 0.52}
{"variant": "GUUCGGUUGGCGUAAUGGUAUCGCGUCUCCCUCCUAAGGAGAGGACUGCGGGUUCGAGUCCAGUACGGAACG", "yeast fitness": "≤ 0.5"}
